Laboratory results published in ChEMBL document CHEMBL2417457, “Octahydropyrrolo[3,4-c]pyrrole negative allosteric modulators of mGlu1” (Bioorg Med Chem Lett, 2013).
The source made the active and inactive calls. The calls are words filed in the database; no cut-off is given here.

Key:
[1] = molecular target: T1, Metabotropic glutamate receptor 1 (Homo sapiens, UniProt Q13255); assay: Negative allosteric modulation of human mGlu1 receptor up to 30 uM
Target sequence in this assay (Q13255 whole entry, looked up): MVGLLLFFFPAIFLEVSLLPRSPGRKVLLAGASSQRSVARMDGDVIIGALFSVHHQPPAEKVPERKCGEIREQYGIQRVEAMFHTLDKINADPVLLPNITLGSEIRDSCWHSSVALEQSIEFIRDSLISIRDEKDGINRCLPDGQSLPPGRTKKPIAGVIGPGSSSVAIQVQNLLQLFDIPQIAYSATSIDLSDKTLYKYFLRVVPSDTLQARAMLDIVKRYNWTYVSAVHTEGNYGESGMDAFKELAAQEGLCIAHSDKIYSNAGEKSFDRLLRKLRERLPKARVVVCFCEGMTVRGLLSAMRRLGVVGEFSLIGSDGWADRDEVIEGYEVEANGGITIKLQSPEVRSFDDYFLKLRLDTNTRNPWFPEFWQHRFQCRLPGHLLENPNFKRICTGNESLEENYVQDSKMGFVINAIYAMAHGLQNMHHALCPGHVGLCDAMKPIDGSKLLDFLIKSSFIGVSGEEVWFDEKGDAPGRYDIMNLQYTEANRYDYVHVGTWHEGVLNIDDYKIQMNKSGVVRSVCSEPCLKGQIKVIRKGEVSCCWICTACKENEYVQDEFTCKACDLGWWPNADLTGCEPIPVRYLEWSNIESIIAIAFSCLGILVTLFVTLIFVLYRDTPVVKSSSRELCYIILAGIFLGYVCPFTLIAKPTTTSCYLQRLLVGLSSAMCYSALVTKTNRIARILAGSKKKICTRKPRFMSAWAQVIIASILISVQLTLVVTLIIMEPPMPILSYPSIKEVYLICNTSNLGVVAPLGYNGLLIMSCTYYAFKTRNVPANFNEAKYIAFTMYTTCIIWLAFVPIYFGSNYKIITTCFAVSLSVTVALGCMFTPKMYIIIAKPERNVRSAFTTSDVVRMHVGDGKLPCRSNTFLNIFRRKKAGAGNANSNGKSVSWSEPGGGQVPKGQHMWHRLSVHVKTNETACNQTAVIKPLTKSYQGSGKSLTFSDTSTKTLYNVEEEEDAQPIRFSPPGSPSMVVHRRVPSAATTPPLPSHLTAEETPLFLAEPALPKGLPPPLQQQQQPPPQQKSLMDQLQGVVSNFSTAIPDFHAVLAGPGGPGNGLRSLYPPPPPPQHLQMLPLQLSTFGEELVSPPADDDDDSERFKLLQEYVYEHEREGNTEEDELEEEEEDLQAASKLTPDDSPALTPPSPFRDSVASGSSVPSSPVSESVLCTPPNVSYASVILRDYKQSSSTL

[2] = molecular target: T1, Metabotropic glutamate receptor 1; assay: Negative allosteric modulation of human mGlu1 receptor expressed in HEK293A TREx cells assessed as calcium flux after 45 mins; format: functional, cell-based, HEK293-A
Procedure, shortened: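 HEK293A TREx cells stably expressing human mGlu1 were induced overnight with 50 ng/mL tetracycline at 37 °C. Ten-point 1:3 compound series were added for 2.3 min, then an EC20 of glutamate, then an EC80 of glutamate 1.9 min later. Ca2+ flux was read for 1.7 min. Values are the average of n ≥ 3.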
Target sequence in this assay (Q13255 whole entry): as the sequence (Q13255 whole entry, looked up) above

Cytochrome P450 2C9 = Cytochrome P450 2C9 (Homo sapiens, UniProt P11712); assay: Inhibition of CYP2C9 in human liver microsomes in presence of NADPH; format: ADME, Microsome
Cytochrome P450 2D6 = Cytochrome P450 2D6 (Homo sapiens, UniProt P10635); assay: Inhibition of CYP2D6 in human liver microsomes in presence of NADPH; format: ADME, Microsome
Cytochrome P450 3A4 = Cytochrome P450 3A4 (Homo sapiens, UniProt P08684); assay: Inhibition of CYP3A4 in human liver microsomes in presence of NADPH; format: ADME, Microsome
Cytochrome P450 1A2 = molecular target: T2, Cytochrome P450 1A2 (Homo sapiens, UniProt P05177); assay: Inhibition of CYP1A2 in human liver microsomes in presence of NADPH; format: ADME, Microsome
T2 sequence (P05177 whole entry): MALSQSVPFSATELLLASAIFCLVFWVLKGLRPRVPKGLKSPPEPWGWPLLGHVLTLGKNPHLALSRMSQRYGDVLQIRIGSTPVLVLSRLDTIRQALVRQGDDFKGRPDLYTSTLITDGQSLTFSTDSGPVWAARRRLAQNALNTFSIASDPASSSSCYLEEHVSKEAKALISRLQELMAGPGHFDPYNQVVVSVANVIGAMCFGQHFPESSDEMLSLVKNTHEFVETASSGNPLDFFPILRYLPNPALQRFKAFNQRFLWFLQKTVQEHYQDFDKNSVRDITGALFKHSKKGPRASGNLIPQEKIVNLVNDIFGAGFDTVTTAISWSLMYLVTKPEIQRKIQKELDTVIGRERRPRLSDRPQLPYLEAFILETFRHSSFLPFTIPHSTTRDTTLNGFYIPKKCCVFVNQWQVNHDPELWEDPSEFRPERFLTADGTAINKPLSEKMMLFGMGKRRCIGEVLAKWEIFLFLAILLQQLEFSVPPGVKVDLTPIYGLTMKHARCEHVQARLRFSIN

[3] = molecular target: T1, Metabotropic glutamate receptor 1; assay: Negative allosteric modulation of human mGlu1 receptor expressed in HEK293A TREx cells assessed as calcium flux at 30 uM after 45 mins relative to glutamate; format: functional, cell-based; conditions: HEK293-A
Procedure, shortened: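 Tetracycline-induced HEK293A TREx cells expressing human mGlu1 were loaded with Fluo-4 for Ca2+ flux. Test compound was given at 30 μM. Response amplitude is expressed as a percentage of the maximal response to 100 μM glutamate, averaged over n ≥ 3.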
Target sequence in this assay (Q13255 19-1194 limits assumed): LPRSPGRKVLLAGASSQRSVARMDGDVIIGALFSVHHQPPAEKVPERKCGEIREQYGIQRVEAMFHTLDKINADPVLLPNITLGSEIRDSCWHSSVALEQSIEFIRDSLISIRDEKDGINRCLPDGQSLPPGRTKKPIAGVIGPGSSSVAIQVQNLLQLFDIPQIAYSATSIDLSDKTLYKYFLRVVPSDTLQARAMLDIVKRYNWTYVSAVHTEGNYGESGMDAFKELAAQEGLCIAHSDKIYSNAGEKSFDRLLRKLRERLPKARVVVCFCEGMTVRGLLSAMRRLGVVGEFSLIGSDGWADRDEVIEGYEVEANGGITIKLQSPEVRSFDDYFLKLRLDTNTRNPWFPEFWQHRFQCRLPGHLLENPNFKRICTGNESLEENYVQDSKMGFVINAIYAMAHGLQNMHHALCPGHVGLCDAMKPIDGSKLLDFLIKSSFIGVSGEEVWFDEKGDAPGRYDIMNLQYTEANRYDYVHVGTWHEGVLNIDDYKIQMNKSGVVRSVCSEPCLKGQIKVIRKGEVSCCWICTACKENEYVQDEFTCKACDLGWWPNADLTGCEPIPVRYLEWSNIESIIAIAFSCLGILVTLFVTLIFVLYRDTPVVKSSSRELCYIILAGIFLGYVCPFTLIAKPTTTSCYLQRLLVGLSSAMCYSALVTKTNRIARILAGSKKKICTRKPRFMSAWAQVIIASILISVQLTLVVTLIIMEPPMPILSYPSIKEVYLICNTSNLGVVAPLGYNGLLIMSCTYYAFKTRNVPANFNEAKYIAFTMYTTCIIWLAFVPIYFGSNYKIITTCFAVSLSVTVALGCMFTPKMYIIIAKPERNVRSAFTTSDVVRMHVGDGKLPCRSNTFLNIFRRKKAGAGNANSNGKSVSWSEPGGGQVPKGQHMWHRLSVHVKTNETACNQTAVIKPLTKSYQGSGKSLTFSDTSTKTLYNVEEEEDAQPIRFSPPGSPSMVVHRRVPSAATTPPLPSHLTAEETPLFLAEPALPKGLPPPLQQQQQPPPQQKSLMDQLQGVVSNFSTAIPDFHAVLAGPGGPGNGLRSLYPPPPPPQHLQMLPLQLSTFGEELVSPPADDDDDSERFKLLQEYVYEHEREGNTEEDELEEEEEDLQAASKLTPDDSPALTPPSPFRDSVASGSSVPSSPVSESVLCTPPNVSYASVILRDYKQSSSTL

[4] = molecular target: Metabotropic glutamate receptor 5 (Rattus norvegicus) (UniProt P31424); assay: Negative allosteric modulation of rat mGlu5 receptor at 30 uM relative to glutamate
[5] = molecular target: Metabotropic glutamate receptor 5 (Rattus norvegicus, UniProt P31424); assay: Negative allosteric modulation of mGlu5 receptor (unknown origin) by cell based assay
[6] = molecular target: T3, 5-hydroxytryptamine receptor 3A (Homo sapiens) (UniProt P46098); assay: Binding affinity to human 5HT3 receptor by radioligand binding assay; conditions: concentration not given here
T3 sequence (whole entry): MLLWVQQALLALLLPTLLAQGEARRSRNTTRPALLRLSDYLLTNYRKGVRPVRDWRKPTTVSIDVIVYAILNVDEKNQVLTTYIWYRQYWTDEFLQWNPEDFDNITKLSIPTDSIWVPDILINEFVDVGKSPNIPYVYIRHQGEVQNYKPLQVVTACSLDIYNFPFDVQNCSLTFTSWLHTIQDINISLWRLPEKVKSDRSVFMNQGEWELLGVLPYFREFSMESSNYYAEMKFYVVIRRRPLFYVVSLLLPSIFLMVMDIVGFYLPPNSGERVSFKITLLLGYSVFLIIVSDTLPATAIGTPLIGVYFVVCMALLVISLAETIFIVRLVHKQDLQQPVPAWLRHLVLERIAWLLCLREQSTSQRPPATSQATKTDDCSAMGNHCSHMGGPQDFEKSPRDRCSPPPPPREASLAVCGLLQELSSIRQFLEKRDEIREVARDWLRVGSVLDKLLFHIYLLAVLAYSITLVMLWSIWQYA
Procedure, shortened: (§1)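 Compound was screened at 10 μM in a commercial radioligand binding panel of 68 GPCRs, ion channels, kinases and transporters.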

Brain = assay: Fraction unbound in rat brain; format: ADME, tissue-based
Procedure, shortened: (§2)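 Unbound fraction was determined by equilibrium dialysis against rat plasma or rat brain homogenate.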

Rattus norvegicus = species on record: Rattus norvegicus; assay: Binding affinity to rat sodium channel site 2 by radioligand binding assay; conditions: concentration not given here
Procedure, shortened: as §1

[7] = molecular target: Metabotropic glutamate receptor 2 (Homo sapiens) (UniProt Q14416); assay: Negative allosteric modulation of mGlu2 receptor (unknown origin) by cell based assay
Procedure, shortened: (§3)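 Selectivity against other mGlu subtypes was tested in cell-based functional assays with compound at 10 μM.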

[8] = molecular target: Sigma non-opioid intracellular receptor 1 (Homo sapiens) (UniProt Q99720); assay: Binding affinity to human sigma1 receptor by radioligand binding assay; conditions: concentration not given here
Procedure, shortened: as §1

Plasma = assay: Fraction unbound in rat plasma; format: ADME, cell-free
Procedure, shortened: as §2

[9] = molecular target: Metabotropic glutamate receptor 3 (Homo sapiens) (UniProt Q14832); assay: Negative allosteric modulation of mGlu3 receptor (unknown origin) by cell based assay
Procedure, shortened: as §3

[10] = molecular target: Metabotropic glutamate receptor 4 (Homo sapiens) (UniProt Q14833); assay: Negative allosteric modulation of mGlu4 receptor (unknown origin) by cell based assay
Procedure, shortened: as §3

[11] = molecular target: Kappa-type opioid receptor (Homo sapiens) (UniProt P41145); assay: Binding affinity to human kappa opioid receptor by radioligand binding assay; conditions: concentration not given here
Procedure, shortened: as §1

[12] = molecular target: Metabotropic glutamate receptor 6 (Homo sapiens) (UniProt O15303); assay: Negative allosteric modulation of mGlu6 receptor (unknown origin) by cell based assay
Procedure, shortened: as §3

[13] = molecular target: Metabotropic glutamate receptor 8 (Homo sapiens) (UniProt O00222); assay: Negative allosteric modulation of mGlu8 receptor (unknown origin) by cell based assay
Procedure, shortened: as §3

Cytochrome P450 3A4, sequence (P08684 whole entry): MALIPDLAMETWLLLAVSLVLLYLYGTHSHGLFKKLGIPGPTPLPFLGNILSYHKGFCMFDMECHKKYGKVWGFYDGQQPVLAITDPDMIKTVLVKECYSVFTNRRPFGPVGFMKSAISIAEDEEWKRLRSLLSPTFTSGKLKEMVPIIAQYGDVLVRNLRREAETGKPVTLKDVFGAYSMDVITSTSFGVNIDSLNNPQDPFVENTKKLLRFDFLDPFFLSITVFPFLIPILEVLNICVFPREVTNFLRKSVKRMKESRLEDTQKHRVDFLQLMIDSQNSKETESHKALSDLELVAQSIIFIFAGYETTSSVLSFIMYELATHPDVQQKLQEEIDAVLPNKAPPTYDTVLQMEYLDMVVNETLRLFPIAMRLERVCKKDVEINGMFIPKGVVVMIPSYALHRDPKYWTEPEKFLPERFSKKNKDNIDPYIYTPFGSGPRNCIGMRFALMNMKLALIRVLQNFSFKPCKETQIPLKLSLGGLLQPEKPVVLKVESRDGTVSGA
Cytochrome P450 2C9, sequence (P11712 whole entry): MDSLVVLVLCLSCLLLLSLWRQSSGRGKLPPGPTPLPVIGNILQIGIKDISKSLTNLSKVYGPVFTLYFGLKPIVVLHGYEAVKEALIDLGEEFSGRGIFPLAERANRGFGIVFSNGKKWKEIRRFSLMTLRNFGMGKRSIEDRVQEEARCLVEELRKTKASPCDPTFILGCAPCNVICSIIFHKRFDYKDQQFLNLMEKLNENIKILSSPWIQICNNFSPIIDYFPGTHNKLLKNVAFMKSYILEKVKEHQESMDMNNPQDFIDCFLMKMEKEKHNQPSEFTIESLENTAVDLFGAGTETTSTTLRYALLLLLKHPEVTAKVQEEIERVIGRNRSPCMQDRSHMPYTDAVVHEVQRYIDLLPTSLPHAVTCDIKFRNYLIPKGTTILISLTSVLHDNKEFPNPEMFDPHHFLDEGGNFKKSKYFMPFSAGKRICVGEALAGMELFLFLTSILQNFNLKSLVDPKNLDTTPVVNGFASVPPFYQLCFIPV
Cytochrome P450 2D6, sequence (P10635 whole entry): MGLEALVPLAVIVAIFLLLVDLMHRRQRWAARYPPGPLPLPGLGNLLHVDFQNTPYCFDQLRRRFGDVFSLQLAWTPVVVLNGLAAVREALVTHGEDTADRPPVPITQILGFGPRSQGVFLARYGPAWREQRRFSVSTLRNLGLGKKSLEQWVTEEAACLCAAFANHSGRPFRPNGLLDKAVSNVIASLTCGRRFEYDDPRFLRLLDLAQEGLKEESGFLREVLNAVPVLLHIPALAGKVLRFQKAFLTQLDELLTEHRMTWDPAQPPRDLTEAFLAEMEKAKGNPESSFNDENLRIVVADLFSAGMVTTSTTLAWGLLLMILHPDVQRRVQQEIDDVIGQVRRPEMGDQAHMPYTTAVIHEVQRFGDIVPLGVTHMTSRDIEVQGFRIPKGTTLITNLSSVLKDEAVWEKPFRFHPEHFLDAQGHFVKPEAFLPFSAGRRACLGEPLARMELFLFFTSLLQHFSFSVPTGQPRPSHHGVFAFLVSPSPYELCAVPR
Metabotropic glutamate receptor 3 (Homo sapiens), sequence (Q14832 23-879 limits assumed): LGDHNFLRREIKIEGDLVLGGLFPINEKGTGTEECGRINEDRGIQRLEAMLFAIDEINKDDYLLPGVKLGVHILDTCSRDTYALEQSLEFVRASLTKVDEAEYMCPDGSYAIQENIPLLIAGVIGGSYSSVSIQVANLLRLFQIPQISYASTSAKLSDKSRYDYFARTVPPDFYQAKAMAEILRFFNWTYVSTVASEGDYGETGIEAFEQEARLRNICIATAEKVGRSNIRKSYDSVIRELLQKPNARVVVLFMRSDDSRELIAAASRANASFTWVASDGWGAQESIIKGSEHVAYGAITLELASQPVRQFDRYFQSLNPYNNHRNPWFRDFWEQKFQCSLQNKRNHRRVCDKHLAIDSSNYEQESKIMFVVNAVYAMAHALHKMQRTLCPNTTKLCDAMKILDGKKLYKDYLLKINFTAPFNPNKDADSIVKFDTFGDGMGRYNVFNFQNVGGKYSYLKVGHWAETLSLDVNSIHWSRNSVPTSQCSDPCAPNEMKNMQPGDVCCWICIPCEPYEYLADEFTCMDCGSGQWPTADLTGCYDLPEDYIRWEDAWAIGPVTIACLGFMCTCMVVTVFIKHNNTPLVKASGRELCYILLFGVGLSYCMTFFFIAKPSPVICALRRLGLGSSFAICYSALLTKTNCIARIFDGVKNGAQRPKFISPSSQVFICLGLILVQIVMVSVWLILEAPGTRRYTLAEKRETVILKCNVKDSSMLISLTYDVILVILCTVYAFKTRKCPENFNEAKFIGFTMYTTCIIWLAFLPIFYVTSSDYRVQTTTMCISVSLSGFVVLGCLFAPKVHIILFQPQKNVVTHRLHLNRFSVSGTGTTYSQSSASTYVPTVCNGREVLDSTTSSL
Sigma non-opioid intracellular receptor 1 (Homo sapiens), sequence (Q99720 whole entry): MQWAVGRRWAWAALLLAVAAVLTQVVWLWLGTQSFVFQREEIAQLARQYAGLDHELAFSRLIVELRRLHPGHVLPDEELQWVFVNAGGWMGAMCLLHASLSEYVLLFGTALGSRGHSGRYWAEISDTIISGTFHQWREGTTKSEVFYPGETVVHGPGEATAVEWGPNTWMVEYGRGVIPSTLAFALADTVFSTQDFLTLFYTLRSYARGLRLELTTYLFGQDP

IC50 [2] | %max [3] | SMILES | further results
> 30000 nM |  | CC(C)(C)CC(=O)N1C[C@@H]2CN(c3ccccn3)C[C@@H]2C1 | Activity [1]: inactive
 |  | C[C@@H]1CN(c2cccnc2C#N)CCN1C(=O)C12CC3CC(CC(C3)C1)C2 | IC50 (Cytochrome P450 2C9): > 30 µM; IC50 (Cytochrome P450 2D6): 12.4 µM; IC50 (Cytochrome P450 3A4): 7 µM; IC50 (Cytochrome P450 1A2): > 30 µM
1000 nM | 2.1% | O=C(N1C[C@@H]2CN(c3ncccc3F)C[C@@H]2C1)C12CC3CC(CC(C3)C1)C2 | 
 | 0% | O=C(CC12CC3CC(CC(C3)C1)C2)N1C[C@@H]2CN(c3ccccn3)C[C@@H]2C1 | 
> 10000 nM | 57.7% | O=C(C1CCCCC1)N1C[C@@H]2CN(c3ccccn3)C[C@@H]2C1 | 
85 nM | 2.2% | O=C(N1C[C@@H]2CN(c3ccccn3)C[C@@H]2C1)C12CC3CC(CC(C3)C1)C2 | %max [4]: 1.1%; IC50 (Cytochrome P450 2C9): > 30 µM; IC50 [5]: 3.36 µM; IC50 (Cytochrome P450 2D6): 24.3 µM; inhibition [6]: 90%; Fu (Brain): 2.3%; IC50 (Cytochrome P450 3A4): 6.2 µM; inhibition (Rattus norvegicus): 52%; Activity [7]: inactive; IC50 (Cytochrome P450 1A2): > 30 µM; inhibition [8]: 95%; Fu (Plasma): 2.9%; Activity [9]: inactive; Activity [10]: inactive; inhibition [11]: 60%
185 nM | 6.9% | N#Cc1ccccc1N1C[C@H]2CN(C(=O)C34CC5CC(CC(C5)C3)C4)C[C@H]2C1 | Fu (Plasma): 1.4%
553 nM | 1.3% | N#Cc1ncccc1N1C[C@H]2CN(C(=O)C34CC5CC(CC(C5)C3)C4)C[C@H]2C1 | Fu (Plasma): 4.5%
11900 nM | -7.5% | CC1(C)[C@@H]2CN(C(=O)N3C[C@@H]4CN(c5ccccn5)C[C@@H]4C3)C[C@@H]21 | 
833 nM | 0.1% | N#Cc1ccncc1N1C[C@H]2CN(C(=O)C34CC5CC(CC(C5)C3)C4)C[C@H]2C1 | 
> 30000 nM |  | CC(C)(C)C(=O)N1C[C@@H]2CN(c3ccccn3)C[C@@H]2C1 | 
93 nM | 2.3% | O=C(N1C[C@@H]2CN(c3cccc(F)n3)C[C@@H]2C1)C12CC3CC(CC(C3)C1)C2 | Fu (Plasma): 1.2%
769 nM | 0.7% | O=C(N1CCC2(CCCC2)CC1)N1C[C@@H]2CN(c3ccccn3)C[C@@H]2C1 | 
> 10000 nM | 56.6% | O=C(N1C[C@@H]2CN(c3nccs3)C[C@@H]2C1)C12CC3CC(CC(C3)C1)C2 | 
297 nM | -0.1% | O=C(N1C[C@@H]2CN(c3ccccn3)C[C@@H]2C1)N1CCC2(CCCC2)C1 | IC50 (Cytochrome P450 2C9): > 30 µM; IC50 [5]: > 10 µM; IC50 (Cytochrome P450 2D6): > 30 µM; Fu (Brain): 5.1%; IC50 (Cytochrome P450 3A4): > 30 µM; Activity [12]: Active; Activity [13]: Active; Activity [7]: inactive; IC50 (Cytochrome P450 1A2): > 30 µM; Fu (Plasma): 9%; Activity [9]: inactive; Activity [10]: inactive
5140 nM | 9.3% | CC1(C(=O)N2C[C@@H]3CN(c4ccccn4)C[C@@H]3C2)CCCCC1 | 

IC50 [2] | %max [3] | SMILES | further results
> 10000 nM | 36.5% | O=C(C1CCCCCC1)N1C[C@@H]2CN(c3ccccn3)C[C@@H]2C1 | 
669 nM | -1.1% | O=C(N1C[C@@H]2CN(c3cnccn3)C[C@@H]2C1)C12CC3CC(CC(C3)C1)C2 | Fu (Plasma): 10.3%
> 10000 nM | 36.8% | N#Cc1cnccc1N1C[C@H]2CN(C(=O)C34CC5CC(CC(C5)C3)C4)C[C@H]2C1 | 
> 10000 nM | 23.2% | O=C(N1CCCCCCC1)N1C[C@@H]2CN(c3ccccn3)C[C@@H]2C1 | 
364 nM | 1.5% | O=C(N1CCC2(CCCCC2)CC1)N1C[C@@H]2CN(c3ccccn3)C[C@@H]2C1 | Fu (Plasma): 1.5%
> 10000 nM | 10.3% | O=C(N1C[C@@H]2CN(c3ncccn3)C[C@@H]2C1)C12CC3CC(CC(C3)C1)C2 | 
> 10000 nM | 47.6% | O=C(CC1CCCCC1)N1C[C@@H]2CN(c3ccccn3)C[C@@H]2C1 | 
 | -5.8% | O=C(N1CC2CCC(C2)C1)N1C[C@@H]2CN(c3ccccn3)C[C@@H]2C1 | 
478 nM | 2.2% | O=C(N1C[C@@H]2CN(c3ccc(F)cn3)C[C@@H]2C1)C12CC3CC(CC(C3)C1)C2 | Fu (Plasma): 1.5%
 | 12.2% | N#Cc1cccnc1N1C[C@H]2CN(C(=O)C34CC5CC(CC(C5)C3)C4)C[C@H]2C1 | 
> 10000 nM | 58.7% | O=C(N1C[C@@H]2CN(c3ccccn3)C[C@@H]2C1)C12C3C4C5C3C1C5C42 (stereo partly drawn) | 
> 10000 nM | 25.5% | O=C(N1C[C@@H]2CN(c3ccncn3)C[C@@H]2C1)C12CC3CC(CC(C3)C1)C2 | 
> 10000 nM | 37.9% | C[C@H]1CC[C@H](C(=O)N2C[C@H]3CN(c4ccccn4)C[C@H]3C2)CC1 | 
> 10000 nM | 29.2% | CC(C)(C)[C@H]1CC[C@H](C(=O)N2C[C@H]3CN(c4ccccn4)C[C@H]3C2)CC1 | 
1910 nM | -1.5% | O=C(N1CC2CCCC(C2)C1)N1C[C@@H]2CN(c3ccccn3)C[C@@H]2C1 | 
